Measured values: ChEMBL document CHEMBL3997791, “Nanomolar-Potency Aminophenyl-1,3,5-triazine Activators of the Cystic Fibrosis Transmembrane Conductance Regulator (CFTR) Chloride Channel for Prosecretory Therapy of Dry Eye Diseases” (J Med Chem, 2017)
Calls of active or inactive are those of the source. The calls are words filed in the database; no cut-off is given here.

How the values were obtained:
[1] = biological target: T1, Cystic fibrosis transmembrane conductance regulator (Homo sapiens, UniProt P13569); assay: Activation of human CFTR expressed in FRT cells co-expressing YFP assessed as increase in forskolin-stimulated iodide influx at 10 uM measured after 10 mins for 2 to 12 sec by fluorescence assay; assay type: cell-based
Summary of the method: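 FRT cells stably coexpressing human wild-type CFTR and YFP-H148Q halide sensor; PBS wash, then 10 min with compound in PBS containing 125 nM forskolin. Plate reader: 2 s baseline, then 12 s after rapid iodide-containing solution addition; initial iodide influx rate taken as linear measure of channel function.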
Target sequence in this assay (P13569 whole entry, looked up): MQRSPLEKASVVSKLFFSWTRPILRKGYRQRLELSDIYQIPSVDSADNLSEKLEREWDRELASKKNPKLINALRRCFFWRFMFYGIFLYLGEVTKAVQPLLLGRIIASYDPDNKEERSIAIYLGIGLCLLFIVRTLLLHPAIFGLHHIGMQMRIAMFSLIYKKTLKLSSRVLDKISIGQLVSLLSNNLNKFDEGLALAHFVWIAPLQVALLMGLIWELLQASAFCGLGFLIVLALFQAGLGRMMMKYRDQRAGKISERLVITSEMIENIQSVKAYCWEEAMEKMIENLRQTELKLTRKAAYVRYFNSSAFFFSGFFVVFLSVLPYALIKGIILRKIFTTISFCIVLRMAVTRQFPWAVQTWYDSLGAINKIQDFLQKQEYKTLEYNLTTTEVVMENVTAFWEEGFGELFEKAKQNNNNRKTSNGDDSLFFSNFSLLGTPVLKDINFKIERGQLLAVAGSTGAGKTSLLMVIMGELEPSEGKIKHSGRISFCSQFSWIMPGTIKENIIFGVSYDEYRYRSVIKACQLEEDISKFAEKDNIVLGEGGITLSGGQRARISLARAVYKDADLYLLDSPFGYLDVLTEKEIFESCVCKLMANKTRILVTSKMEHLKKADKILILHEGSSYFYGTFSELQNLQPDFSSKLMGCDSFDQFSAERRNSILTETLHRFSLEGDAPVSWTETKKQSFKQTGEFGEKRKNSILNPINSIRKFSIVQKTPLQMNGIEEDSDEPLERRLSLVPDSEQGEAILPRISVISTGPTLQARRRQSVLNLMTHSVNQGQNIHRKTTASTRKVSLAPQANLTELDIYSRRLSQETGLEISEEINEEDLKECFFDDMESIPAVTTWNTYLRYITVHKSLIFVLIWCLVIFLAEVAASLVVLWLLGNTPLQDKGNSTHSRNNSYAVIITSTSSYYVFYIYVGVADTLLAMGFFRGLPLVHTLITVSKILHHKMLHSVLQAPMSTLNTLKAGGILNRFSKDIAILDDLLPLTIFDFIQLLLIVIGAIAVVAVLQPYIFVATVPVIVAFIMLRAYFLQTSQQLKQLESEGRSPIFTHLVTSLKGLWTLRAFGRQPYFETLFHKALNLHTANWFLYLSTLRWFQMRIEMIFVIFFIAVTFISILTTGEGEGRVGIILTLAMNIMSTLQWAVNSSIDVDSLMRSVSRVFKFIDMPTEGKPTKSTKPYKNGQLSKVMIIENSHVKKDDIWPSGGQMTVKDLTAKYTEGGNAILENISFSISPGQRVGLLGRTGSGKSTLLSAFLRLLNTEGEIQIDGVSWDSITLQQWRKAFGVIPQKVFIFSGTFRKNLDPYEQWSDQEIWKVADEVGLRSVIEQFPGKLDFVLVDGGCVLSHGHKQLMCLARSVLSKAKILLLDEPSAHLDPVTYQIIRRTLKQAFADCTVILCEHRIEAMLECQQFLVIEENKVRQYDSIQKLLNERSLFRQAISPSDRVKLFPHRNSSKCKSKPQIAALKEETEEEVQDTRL

[2] = biological target: T1, Cystic fibrosis transmembrane conductance regulator; assay: Activation of human CFTR expressed in FRT cells co-expressing YFP assessed as increase in forskolin-stimulated iodide influx measured after 10 mins for 2 to 12 sec by fluorescence assay; assay type: cell-based
Target sequence in this assay (P13569 whole entry): as the sequence (P13569 whole entry, looked up) above

Mus musculus = assay: Induction of tear secretion in mouse at 250 pmol administered as single topical dose up to 8 hrs by phenol red thread test; assay type: functional
Summary of the method: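 Mice 8–12 weeks (25–35 g); single ocular dose of 250 pmol (100 μM) in 2.5 μL vehicle (0.3% CMC in Ringer's), both eyes treated identically, vehicle control. Tear volume by phenol red thread, 10 s in lateral canthus under isoflurane, before and at set times after dosing. 5 mice, 10 eyes per condition; two-way ANOVA with Dunnett test.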

[3] = Metabolic stability in rat hepatic microsomes assessed as parent compound remaining at 5 uM after 15 mins in presence of NADPH by LC-MS analysis; assay type: ADME, Microsome; settings: liver microsomes, read-out: Stability
Summary of the method: (§1)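 Compound at 5 μM incubated at 37 °C with rat liver microsomes (1 mg/mL) in potassium phosphate buffer with 1 mM NADPH; quenched with ice-cold EtOAc, centrifuged, supernatant analysed by LC/MS (C18, water/acetonitrile with 0.1% formic acid gradient, UV 254 nm) for parent remaining; mean ± SEM, n = 3.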

[4] = Metabolic stability in rat hepatic microsomes assessed as parent compound remaining at 5 uM after 60 mins in presence of NADPH by LC-MS analysis; assay type: ADME, Microsome; settings: liver microsomes, read-out: Stability; summary of the method: as §1

Activity [1]	SMILES	also measured
inactive	FC(F)(F)COc1nc(Nc2ccccc2)nc(OCC(F)(F)F)n1	–
–	CCN(CC)c1nc(Nc2ccc([N+](=O)[O-])cc2)nc(OC(C(F)(F)F)C(F)(F)F)n1	EC50 [2]: 18000 nM
inactive	FC(F)(F)COc1nc(Nc2ccc(OC(F)(F)F)cc2)nc(NC2CC2)n1	–
inactive	COc1nc(Nc2ccc([N+](=O)[O-])cc2)nc(OC)n1	–
inactive	CC(C)(C)Nc1nc(Nc2ccc(OC(F)(F)Cl)cc2)nc(OCC(F)(F)F)n1	–
–	CCN(CC)c1nc(Nc2cccc(Cl)c2)nc(OC(C(F)(F)F)C(F)(F)F)n1	EC50 [2]: 2800 nM
Active	CNc1nc(Nc2ccc([N+](=O)[O-])cc2)nc(OCC(F)(F)C(F)F)n1	–
inactive	CNc1nc(Nc2ccc(OC(F)(F)Cl)cc2)nc(OCC(F)(F)F)n1	–
–	CCN(CC)c1nc(Nc2cccc([N+](=O)[O-])c2)nc(OC(C(F)(F)F)C(F)(F)F)n1	EC50 [2]: 200 nM
inactive	CC(=O)N1CCN(c2nc(Nc3ccccc3C(=O)c3ccccc3)nc(OC(C(F)(F)F)C(F)(F)F)n2)CC1	–
Active	C=CCNc1nc(Nc2cccc([N+](=O)[O-])c2)nc(OC(C(F)(F)F)C(F)(F)F)n1	–
–	CCN(CC)c1nc(Nc2ccc(C(=O)O)cc2)nc(OCC(F)(F)C(F)F)n1	EC50 [2]: 2500 nM
inactive	Cc1ccccc1Nc1nc(OC(C(F)(F)F)C(F)(F)F)nc(OC(C(F)(F)F)C(F)(F)F)n1	–
inactive	FC(F)(F)C(Oc1nc(N2CCCCCC2)nc(N(c2ccccc2)c2ccccc2)n1)C(F)(F)F	–
inactive	COc1nc(Nc2ccc(OC)c(Cl)c2)nc(OC)n1	–
inactive	O=[N+]([O-])c1cccc(Nc2nc(OC(C(F)(F)F)C(F)(F)F)nc(OC(C(F)(F)F)C(F)(F)F)n2)c1	–
inactive	COc1ccc(Nc2nc(NC3CCCCC3)nc(OC(C(F)(F)F)C(F)(F)F)n2)cc1	–

Activity [1]	SMILES	also measured
inactive	CC(C)Nc1nc(Nc2ccc([N+](=O)[O-])cc2)nc(OC(C(F)(F)F)C(F)(F)F)n1	–
inactive	CN(C)c1nc(Nc2ccc(OC(F)(F)F)cc2)nc(OCC(F)(F)F)n1	–
inactive	O=[N+]([O-])c1ccccc1Nc1nc(OC(C(F)(F)F)C(F)(F)F)nc(OC(C(F)(F)F)C(F)(F)F)n1	–
inactive	FC(F)(F)C(Oc1nc(Nc2ccc(Cl)cc2)nc(N2CCOCC2)n1)C(F)(F)F	–
–	CCN(CC)c1nc(Nc2ccc3ncoc3c2)nc(OC(C(F)(F)F)C(F)(F)F)n1	remaining at 1 h, 5 µM [4]: 60%
inactive	Cc1ccc(Nc2nc(OC(C(F)(F)F)C(F)(F)F)nc(OC(C(F)(F)F)C(F)(F)F)n2)cc1	–
inactive	CC(=O)c1ccc(Nc2nc(OC(C(F)(F)F)C(F)(F)F)nc(OC(C(F)(F)F)C(F)(F)F)n2)cc1	–
inactive	Fc1ccc(Nc2nc(OC(C(F)(F)F)C(F)(F)F)nc(N3CCCCC3)n2)cc1	–
inactive	CNc1nc(Nc2ccccc2C(F)(F)F)nc(OC(C(F)(F)F)C(F)(F)F)n1	–
inactive	CNc1nc(Nc2ccc(C(C)=O)cc2)nc(OC(C(F)(F)F)C(F)(F)F)n1	–
inactive	FC(F)(F)COc1nc(Nc2ccc(OC(F)(F)Cl)cc2)nc(OCC(F)(F)F)n1	–
–	CCN(CC)c1nc(Nc2ccc3[nH]ncc3c2)nc(OC(C(F)(F)F)C(F)(F)F)n1	EC50 [2]: 2800 nM
inactive	CCC(C)Nc1nc(Nc2ccc([N+](=O)[O-])cc2)nc(OC(C(F)(F)F)C(F)(F)F)n1 (configuration not stated)	–
inactive	O=[N+]([O-])c1ccc(Nc2nc(OC(C(F)(F)F)C(F)(F)F)nc(OC(C(F)(F)F)C(F)(F)F)n2)cc1	–
inactive	FC(F)(F)C(Oc1nc(Nc2ccccc2)nc(OC(C(F)(F)F)C(F)(F)F)n1)C(F)(F)F	–
inactive	Cc1ccc(Nc2nc(OC(C(F)(F)F)C(F)(F)F)nc(N3CCCCC3)n2)cc1	–
inactive	FC(F)(F)C(Oc1nc(Nc2cccnc2)nc(OC(C(F)(F)F)C(F)(F)F)n1)C(F)(F)F	–

SMILES	Activity [1]	also measured
CCN(CC)c1nc(Nc2ccccc2)nc(OC(C(F)(F)F)C(F)(F)F)n1	Active	Activity (Mus musculus): Active; remaining at […], 5 µM [3]: < 40%
